ChEMBL document CHEMBL1128503 (J Med Chem, 1995)

What was measured:
[1] = molecular target: T1, Sodium-dependent dopamine transporter (Rattus norvegicus, UniProt P23977); assay: Inhibition of [3H]dopamine […] to rat striatal synaptosome dopamine transporter; assay type: tissue-based, Brain
[2] = molecular target: T1, Sodium-dependent dopamine transporter; assay: Binding affinity towards dopamine transporter using [3H]-mazindol as radioligand in rat striatal membranes.; assay type: cell membranes
Procedure, shortened: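 Competition assay: test analogues displace [3H]mazindol binding in rat striatal membranes. This radioligand labels a single high-affinity, sodium-dependent cocaine site on the dopamine carrier.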

T1 sequence (P23977 whole entry): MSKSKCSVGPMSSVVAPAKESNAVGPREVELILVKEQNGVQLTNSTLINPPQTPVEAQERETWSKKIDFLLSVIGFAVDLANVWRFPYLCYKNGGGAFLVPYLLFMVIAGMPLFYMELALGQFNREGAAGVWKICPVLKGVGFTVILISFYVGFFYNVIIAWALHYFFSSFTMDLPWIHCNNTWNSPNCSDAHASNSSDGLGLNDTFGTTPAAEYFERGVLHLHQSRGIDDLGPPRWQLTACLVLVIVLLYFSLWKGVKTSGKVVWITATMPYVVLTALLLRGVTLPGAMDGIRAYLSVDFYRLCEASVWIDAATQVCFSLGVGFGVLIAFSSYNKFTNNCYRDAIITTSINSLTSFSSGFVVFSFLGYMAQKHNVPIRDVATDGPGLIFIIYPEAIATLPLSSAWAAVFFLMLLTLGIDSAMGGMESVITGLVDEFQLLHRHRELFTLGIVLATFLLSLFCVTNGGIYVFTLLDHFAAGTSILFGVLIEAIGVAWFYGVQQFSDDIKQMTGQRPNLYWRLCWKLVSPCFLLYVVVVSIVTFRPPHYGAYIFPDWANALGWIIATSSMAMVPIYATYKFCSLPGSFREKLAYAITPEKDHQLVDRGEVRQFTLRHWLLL

| SMILES | Ki [1] [nM] | Ki [2] [nM] |
| --- | --- | --- |
| CN1C2CCC1[C@@H](CCc1ccccc1)[C@@H](c1ccc(Cl)cc1)C2 (stereo not given in full) | 1.54 | 1.46 |
| CN1C2CCC1[C@@H](/C=C\Cl)[C@@H](c1ccc(Cl)cc1)C2 (stereo not given in full) | 0.88 | 0.22 |
| CC[C@@H]1C2CCC(C[C@@H]1c1ccc(Cl)cc1)N2C (stereo not given in full) | 2.35 | 2.17 |
| C=C[C@@H]1C2CCC(C[C@@H]1c1ccc(Cl)cc1)N2C (stereo not given in full) | 2.47 | 0.59 |
| CN1C2CCC1[C@@H](/C=C/Cl)[C@@H](c1ccc(Cl)cc1)C2 (stereo not given in full) | 1.13 | 0.42 |
| CCC[C@@H]1C2CCC(C[C@@H]1c1ccc(Cl)cc1)N2C (stereo not given in full) | 1.08 | 0.94 |
| CCCCCC[C@@H]1C2CCC(C[C@@H]1c1ccc(Cl)cc1)N2C (stereo not given in full) | 271 | 156 |
| CCC[C@@H]1C2CCC(C[C@@H]1c1ccccc1)N2C (stereo not given in full) | 1.61 | 1.87 |
| CCCC[C@@H]1C2CCC(C[C@@H]1c1ccc(Cl)cc1)N2C (stereo not given in full) | 0.84 | 1.21 |
| COC(=O)C1C2CC[C@H](C[C@@H]1c1ccc(Cl)cc1)N2C (stereo not given in full) | 2.85 | 0.83 |
